Experimental data reported in ChEMBL document CHEMBL5715960, “Epigenetic Co-Deregulation of EZH2/TET1 is a Senescence-Countering, Actionable Vulnerability in Triple-Negative Breast Cancer” (Theranostics, 2019).
Activity calls are given as the source filed them. The calls are words filed in the database; no cut-off is given here.

Assays:
[1] = test system: MDA-MB-231; experiment: Antiproliferative activity against human MDA-MB-231 cells assessed as increase in global H3K9me3 expression level by immunoblot analysis; format: functional, cell-based
In short: (§1)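 Cells exposed to GSK343 at 2 µM (standard level unless stated otherwise), lysed and immunoblotted; α-tubulin and total H3 as loading controls.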

[2] = test system: MDA-MB-436; experiment: Antiproliferative activity against human MDA-MB-436 cells assessed as increase in global H3K9me3 expression level by immunoblot analysis; format: functional, cell-based; in short: as §1
[3] = test system: BT-474; experiment: Antiproliferative activity against human BT-474 cells assessed as increase in global H3K9me3 expression level by immunoblot analysis; format: toxicity, cell-based; in short: as §1
[4] = test system: MCF7; experiment: Antiproliferative activity against human MCF7 cells assessed as increase in global H3K9me3 expression level by immunoblot analysis; format: toxicity, cell-based; in short: as §1
[5] = test system: MDA-MB-231; experiment: Cytotoxicity against human MDA-MB-231 cells upto 0.5 ug/ml; format: functional, cell-based; conditions: dose <= 0.5 µg/ml
[6] = test system: MDA-MB-436; experiment: Cytotoxicity against human MDA-MB-436 cells upto 0.5 ug/ml; format: functional, cell-based; conditions: dose <= 0.5 µg/ml

SMILES	Activity [1]	Activity [2]	Activity [3]	Activity [4]	Activity [5]	Activity [6]
Nc1nccc2c1ncn2[C@@H]1C=C(CO)[C@@H](O)[C@H]1O	Active	inactive	Non-Toxic	Non-Toxic	–	–
COc1cccc2c1C(=O)c1c(O)c3c(c(O)c1C2=O)C[C@@](O)(C(=O)CO)C[C@@H]3O[C@H]1C[C@H](N)[C@H](O)[C@H](C)O1	–	–	–	–	inactive	inactive
